# Data reported in ChEMBL document CHEMBL1667841, “Furoxan nitric oxide donor coupled chrysin derivatives: synthesis and vasculoprotection” (Bioorg Med Chem Lett, 2011).
# Key:
# [1] = target: Aldo-keto reductase family 1 member B1 (Homo sapiens, UniProt P15121); test: Inhibition of aldose reductase by spectrophotometric analysis
# [2] = Induction of NO release in phosphate buffered saline of pH 7.4 at 10^-4 M after 1 hr by Griess assay in presence of L-cysteine; format: physicochemical; conditions: buffer, pH 7.4, 1 h, 100 µM
# How it was run: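 Compound at 10^-4 M final in 1:1 v/v 50 mM PBS (pH 7.4)/MeOH containing 5 × 10^-4 M L-cysteine, 1 h at 37 °C; mixture treated with Griess reagent, 10 min at room temperature, absorbance 540 nm. Nitrite quantified against sodium nitrite standards (10–80 nmol/mL); expressed as % of theoretical 1 mol NO/mol compound, n = 3.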
# [3] = Inhibition of advanced glycation end product formation in phosphate buffered saline at pH 7.4 after 14 days by fluorospectrophotometry; format: physicochemical
Structure (SMILES),IC50 [1],Activity [2],IC50 [3]
CC(=O)Oc1cc(OCC(=O)OCc2cccc(OCc3c(-c4ccccc4)no[n+]3[O-])c2)cc2oc(-c3ccccc3)cc(=O)c12,1620 nM,1.89%,26400 nM
CC(=O)Oc1cc(OCC(=O)OCc2ccc(OCc3c(-c4ccccc4)no[n+]3[O-])cc2)cc2oc(-c3ccccc3)cc(=O)c12,1930 nM,–,–
[O-][n+]1onc(-c2ccccc2)c1CO,≥ 10000 nM,–,–
O=c1cc(-c2ccccc2)oc2cc(O)cc(O)c12 [CHRYSIN],7780 nM,–,63500 nM
N=C(N)NN [PIMAGEDINE],–,–,826000 nM

# Second part, the compound after the results:
IC50 [1],Activity [2],IC50 [3],Structure (SMILES)
220 nM,–,–,O=C(COc1cc(O)c2c(=O)cc(-c3ccccc3)oc2c1)OCc1cccc(OCc2c(-c3ccccc3)no[n+]2[O-])c1
400 nM,–,–,O=C(COc1cc(O)c2c(=O)cc(-c3ccccc3)oc2c1)OCc1ccc(OCc2c(-c3ccccc3)no[n+]2[O-])cc1
900 nM,–,–,CC(=O)Oc1cc(OCC(=O)OCc2c(-c3ccccc3)no[n+]2[O-])cc2oc(-c3ccccc3)cc(=O)c12
750 nM,–,–,O=C(COc1cc(O)c2c(=O)cc(-c3ccccc3)oc2c1)OCc1c(-c2ccccc2)no[n+]1[O-]
